# Screening results (PubChem BioAssay)
# In the library only some 2.6% were active in any assay of this set; here they are far more common.
# ASAP1 inh – ASAP1 ArfGAP inhibition; 0.19% of 360,000 active; ASAP1-stimulated ARF1 GTP hydrolysis, GDP FP detection; Q9ULH1; AID 624377; inhibition, % at 16.5 µM; in the data active = inhibition above about 25%
# ARFGAP1 inh – inhibits rat ARF GTPase activating protein 1; 0.26% of 360,000 active; Q62848; Arfgap1-stimulated ARF1 GTP hydrolysis, GDP FP detection; inhibition, % at 16.5 µM;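 active = inhibition above a per-plate limit, mean inhibition of low control wells plus 3 SD, cut at about 25% in these data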
#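 Assay system: purified rat His6-Arfgap1 residues 1-136 (GAP domain); Reagent: human Δ17 ARF1 bound to GTP; Dosing: 16.5 µM single point, 1.26% DMSO; Times: GTP hydrolysis reaction 2 h at 25 °C; Signal: FP, GDP Alexa 633 tracer displaced from anti-GDP antibody, 620/688 nm; Measure: % inhibition from polarization.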
# Calb FLC – affects C. albicans growth with fluconazole; AID 1979; growth inhibition, % (no concentration beside the values); 0.57% of 300,000 active; C. albicans CaCi-2 + fluconazole, Alamar Blue growth, 48 h;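 active = growth inhibition above about 58% in most replicates, limit read from the data, passing the limit was not always enough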;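 note: all wells also contain fluconazole at 8 µg/ml as a sub-toxic cotreatment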
# IMP-1 inhibitor – blocks Pseudomonas aeruginosa IMP-1 metallo-beta-lactamase | AID 1556 | inhibition, % at 5.6 µM | purified IMP-1, nitrocefin hydrolysis, epi-absorbance fluorescence | 0.45% of 290,000 active;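 active = inhibition above the mean plus 3 SD of all compounds in the same screening run, cut at about 4.5% in these data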
#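 Assay system: purified recombinant IMP-1 beta-lactamase. Input: IMP-1 0.2 nM before substrate addition. Buffer or medium: Zinc- and detergent-supplemented HEPES buffer, pH 7.1. Schedule: 25 °C, 15 min preincubation, 25 min reaction. Signal: Epi-absorbance fluorescence, 480 nm excitation, 530 nm emission. Evaluation: percent inhibition from optical density relative to buffer-blank wells.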
# PHOSPHO1 inh – inhibitors of human PHOSPHO1 phosphatase; Q8TCT1; recombinant PHOSPHO1, absorbance phosphatase assay; inhibition, % at 13.3 µM; 1.1% of 290,000 active; in the data active = inhibition above about 60%
# Target sequence (Q8TCT1 whole entry, looked up): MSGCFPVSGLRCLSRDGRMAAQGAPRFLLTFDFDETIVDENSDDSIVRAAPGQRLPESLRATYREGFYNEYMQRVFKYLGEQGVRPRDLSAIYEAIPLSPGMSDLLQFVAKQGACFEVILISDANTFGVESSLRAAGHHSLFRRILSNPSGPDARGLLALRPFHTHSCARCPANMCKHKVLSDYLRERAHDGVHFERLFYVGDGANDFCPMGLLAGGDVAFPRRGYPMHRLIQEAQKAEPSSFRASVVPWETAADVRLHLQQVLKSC
# VIM-2 inhibitor – inhibitors of Pseudomonas aeruginosa VIM-2 metallo-beta-lactamase; 0.89% of 290,000 active; inhibition, % at 5.6 µM; purified VIM-2, nitrocefin hydrolysis, epi-absorbance fluorescence;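 active = inhibition above the mean of all tested compounds plus 3 SD, cutoff set per screening run, cut at about 7.5% in these data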;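 note: red hydrolysis product quenches plate fluorescence so inhibitors raise well fluorescence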
# ARFGAP1 inh conf – confirmation of rat ARFGAP1 inhibitors; inhibition, % at 16.5 µM; 30% of 890 active; shares compounds with ARFGAP1 inh; ARFGAP1-stimulated ARF1 GTP hydrolysis, GDP tracer FP;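 active = average inhibition over triplicates above the hit cutoff set in the earlier primary screen, cut at about 25% in these data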
# Target sequence (Q62848 whole entry, looked up): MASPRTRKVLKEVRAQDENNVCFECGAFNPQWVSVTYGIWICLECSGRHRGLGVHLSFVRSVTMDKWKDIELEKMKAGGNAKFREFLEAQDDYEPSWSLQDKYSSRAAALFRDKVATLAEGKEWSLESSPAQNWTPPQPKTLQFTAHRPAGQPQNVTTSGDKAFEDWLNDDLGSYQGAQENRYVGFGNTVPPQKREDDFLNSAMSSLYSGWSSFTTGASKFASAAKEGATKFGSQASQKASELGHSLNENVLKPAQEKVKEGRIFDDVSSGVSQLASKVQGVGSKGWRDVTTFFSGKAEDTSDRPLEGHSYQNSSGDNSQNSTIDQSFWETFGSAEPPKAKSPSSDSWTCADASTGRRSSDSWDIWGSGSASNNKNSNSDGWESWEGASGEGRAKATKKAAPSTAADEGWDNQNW
# Numbers stand for hits; n = inactive; u = inconclusive; x = no result given; + = active, no number.
SMILES,ASAP1 inh,ARFGAP1 inh,Calb FLC,IMP-1 inhibitor,PHOSPHO1 inh,VIM-2 inhibitor,ARFGAP1 inh conf
COc1cccc(/C=N/Nc2cc(N3CCOCC3)ncn2)c1O,n,29.2,97.5,n,n,n,42.6
O=S1(=O)CC(N2CCCC2)CN1Cc1cn(Cc2ccc(Cl)cc2)nn1 (configuration not stated),n,n,x,x,x,x,x
COc1ccc(-n2c(SCCNCCO)nc3sc4c(c3c2=O)CCCC4)cc1,n,32.0,n,n,n,n,n
CC1(C)CC(=O)C=C(NCCN2CCN(C(=O)Nc3ccc(Cl)cc3)CC2)C1,n,32.8,u,n,n,n,n
Oc1ccc(NC(=S)N=Nc2c(O)[nH]c3ccc(Br)cc23)cc1,n,29,n,n,n,n,n
COC(=O)CSc1nc(N)c(C#N)c(-c2ccco2)c1C#N,n,n,n,n,n,n,x
CC(C)(C)c1ccc(C(=O)N/C(=C\c2cccs2)C(=O)N2CCOCC2)cc1,n,n,n,n,n,n,x
COc1ccc(NC(=O)Nc2ccc(F)cc2)cn1,n,25.2,n,n,n,n,n
COC(=O)c1c(C)[nH]c(C)c1-c1ccccc1,n,25,u,n,n,n,n
O=S(=O)(c1ccc(F)cc1)N1CCCc2nc(-c3ccc(F)cc3)ccc21,n,n,x,x,x,x,x
COc1cc(C(=O)C(=O)N2CCN(c3ccccc3)CC2)cc2ccccc12,n,n,x,x,x,x,x
CC1(Oc2ccccc2)CCN(Cc2csc3ccccc23)C1 (configuration not stated),n,n,x,x,x,x,x
Oc1ccc2ccccc2c1CNc1ccc2ccccc2c1,n,29.9,x,x,x,x,n
C[C@H]1[C@H](c2ccccc2)Oc2cccc(NCCc3ccccc3)c2S(=O)(=O)N1Cc1cccc(F)c1,n,n,x,x,x,x,x
O=C(NC1CCCC1)C(c1ccccc1)n1c(CSCCOc2ccccc2)nc2ccccc21 (configuration not stated),n,n,x,x,x,x,x
O=C1NC(c2ccccc2)=C(c2nc3ccccc3s2)C(c2ccc(F)cc2)N1 (configuration not stated),n,32,n,n,n,n,n
CSC1=C(C#N)C(=O)NC(c2ccccc2O)S1 (configuration not stated),n,n,n,n,n,n,x
COc1cccc(NS(=O)(=O)c2cc3c(cc2C)NC(=O)CO3)c1,n,n,n,n,n,n,x
Cc1ccc2c(C)c(C(=O)N3CCC(C(N)=O)(N4CCCCC4)CC3)oc2c1C,n,n,x,x,x,x,x
Cc1cccc(N2C(=O)C(Oc3ccc(Cl)cc3Cl)C2C(=O)O)c1C (configuration not stated),n,25.0,n,n,n,n,n
O=C(Cn1nc(-c2ccccc2)ccc1=O)Nc1ccc(-n2cnnn2)cc1,n,n,n,n,n,n,x
CC(C)NC(=O)c1ccccc1NC(=O)CN(c1ccc2c(c1)OCO2)S(C)(=O)=O,n,30,n,n,n,n,n
O=[N+]([O-])c1cccc(/C=C/c2nc3ccc([N+](=O)[O-])cc3[nH]2)c1,n,25.0,n,n,n,n,25.9
COC(=O)[C@]12C[C@H](CC(=O)NCC3CCCCC3)C(=O)N(CCC3=CCCCC3)C1=C[C@H](C(C)(C)C)O[C@@H]2C,n,n,x,x,x,x,x
CC(C)C[C@H]1CNC(=O)C(=O)N1C[C@@H]1CCCN1C[C@H](Cc1ccc(O)cc1)N1C[C@H](Cc2ccccc2)N(CC2CCCCC2)C(=O)C1=O,n,n,x,x,x,x,x
SMILES,ASAP1 inh,ARFGAP1 inh,Calb FLC,IMP-1 inhibitor,PHOSPHO1 inh,VIM-2 inhibitor,ARFGAP1 inh conf
Cc1ccc(C)c(NC(=O)CSc2ncnc3nc[nH]c23)c1,n,n,n,n,n,n,x
CCNC(=O)C1(C)CCN(C(=O)c2c(-c3ccccc3)noc2C)C1 (configuration not stated),n,n,x,x,x,x,x
CN(Cc1ccccc1)C(=O)CN1CCN(S(=O)(=O)c2ccccc2F)CC1,n,36.2,x,x,x,x,n
CCc1nc2ccc(C(=O)NCCOc3ccc(OC)cc3)cn2c1N(CC)CCOC,n,n,x,x,x,x,x
COc1cccc(/C=C2/Sc3ccc(C(=O)NC4CC4)cc3NC2=O)c1,n,n,x,x,x,x,x
COc1cc(C)ccc1OCCCOc1ccccc1Br,n,n,n,n,n,n,x
COc1ccc(-n2c(SCC(N)=O)nc3sc4c(c3c2=O)CCN(C)C4)cc1,n,37.3,n,n,n,n,37.1
C[C@H](CO)N1C[C@H](C)[C@@H](CN(C)S(=O)(=O)c2cn(C)cn2)OCc2cnnn2CCCC1=O,n,50.9,x,x,x,x,n
O=C(NC1CCCCC1)C(c1ccncc1)n1c(=O)c(-c2cc3ccccc3[nH]2)nc2ccccc21 (configuration not stated),n,n,x,x,x,x,x
COc1ccc(OC)c(C2C(C(=O)Nc3nc4ccccc4s3)=C(C)NC3=C2C(=O)CCC3)c1 (configuration not stated),n,25,n,n,n,n,n
COc1ccc(NC(=O)NNC(=O)COc2ccc3ccccc3c2)cc1OC,n,n,n,n,n,n,x
O=C(O)CC(Sc1ccc(Cl)cc1)C(=O)Nc1ccccc1 (configuration not stated),n,n,x,x,x,x,x
NC1=NC(=O)/C(=C\c2ccc(O)c([N+](=O)[O-])c2)S1,n,n,n,n,n,n,x
O=C(N/N=C/C(Cl)=C/c1ccccc1)c1ccc2c(c1)OCO2,n,29,x,x,x,x,36
COc1ccc(-n2nc(C)cc2Nc2ccccc2C(=O)O)cc1,n,25,n,n,n,n,n
CCOc1cc(/C=C/C(=O)Nc2ccc(C(=O)NCCN(CC)CC)cc2)ccc1OCC(C)C,n,28,n,n,n,n,26
Cc1cccc(-c2n[nH]nc2C2=CC(=O)CC(C)(C)C2)c1,n,42,x,x,x,x,n
COc1ccc(-c2nc(NCCN(C)C)nc3ccsc23)c(C)c1,n,n,x,x,x,x,x
CCOc1ccc(Cl)cc1-c1cc(C(=O)Nc2ccc(OC)cc2OC)[nH]n1,n,60.4,x,x,x,x,121.3
CCc1nc2ccc(C(=O)N(C)CCN(C)C)cn2c1N(CC)C(=O)NCCc1ccccc1,n,n,x,x,x,x,x
Cn1c2ccccc2c(=O)c2ccc(-c3ccc4c(c3)OCO4)cc21,n,36.5,n,n,n,9.3,90.2
